Test results as given in ChEMBL document CHEMBL4689842, “EUbOPEN Chemogenomics Library wave 1” (2021).

Tested on: U2OS
Assay: Multiplex assay against U2OS
Assay type: toxicity, cell-based
Details: human
Summary of the method: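 Live cells carried four stains from seeding: Hoechst33342, BioTracker Green Microtubule Cytoskeleton Dye, MitoTracker Red and Annexin V Alexa Fluor 680. They were imaged on a CQ1 microscope at 37°C and 5% CO2 after compound addition. Using CellPathfinder machine-learning gating, cells were split into Hoechst high-intensity objects or normal cells, normal cells into healthy, pyknosed or fragmented nuclei, and pyknosed cells into mitotic or apoptotic; tubulin, mitochondrial-mass and membrane-permeability phenotypes are per cents of healthy-nucleus cells.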

[1] = 12 h, 1 µM, compound concentration 1 uM, replicate 1
[2] = 12 h, 1 µM, compound concentration 1 uM, replicate 2
[3] = 12 h, 10 µM, compound concentration 10 uM, replicate 1
[4] = 12 h, 10 µM, compound concentration 10 uM, replicate 2
[5] = 24 h, 1 µM, compound concentration 1 uM, replicate 1
[6] = 24 h, 1 µM, compound concentration 1 uM, replicate 2
[7] = 24 h, 10 µM, compound concentration 10 uM, replicate 1
[8] = 24 h, 10 µM, compound concentration 10 uM, replicate 2
[9] = 48 h, 1 µM, compound concentration 1 uM, replicate 1
[10] = 48 h, 1 µM, compound concentration 1 uM, replicate 2
[11] = 48 h, 10 µM, compound concentration 10 uM, replicate 1
[12] = 48 h, 10 µM, compound concentration 10 uM, replicate 2

## O=c1cc(N2CCOCC2)oc2c(-c3cccc4c3sc3ccccc34)cccc12
[1]
  Population Apoptotic (%): 35%
  Population Fragmented Nuclei (%): 12%
  Population Healthy Nuclei (%): 76%
  Population Hoechst High Intensity Objects (%): 7%
  Population Membrane Permeable-Phenotype (%): 2%
  Population Mitochondria Different-Phenotype (%): 10%
  Population Mitotic Cells (%): 65%
  Population Normal (%): 92%
  Population Pyknosed Nuclei (%): 11%
  Population Tubulin-Different-Phenotype (%): 10%
  Total Cell Count: 120
[2]
  Population Apoptotic (%): 100%
  Population Fragmented Nuclei (%): 15%
  Population Healthy Nuclei (%): 77%
  Population Hoechst High Intensity Objects (%): 10%
  Population Mitochondria Different-Phenotype (%): 6%
  Population Mitotic Cells (%): 0%
  Population Normal (%): 90%
  Population Pyknosed Nuclei (%): 6%
  Population Tubulin-Different-Phenotype (%): 14%
  Total Cell Count: 79
[3]
  Population Apoptotic (%): 52%
  Population Fragmented Nuclei (%): 20%
  Population Healthy Nuclei (%): 47%
  Population Hoechst High Intensity Objects (%): 4%
  Population Membrane Permeable-Phenotype (%): 24%
  Population Mitochondria Different-Phenotype (%): 73%
  Population Mitotic Cells (%): 47%
  Population Normal (%): 95%
  Population Pyknosed Nuclei (%): 32%
  Population Tubulin-Different-Phenotype (%): 100%
  Total Cell Count: 190
[4]
  Population Apoptotic (%): 31%
  Population Fragmented Nuclei (%): 19%
  Population Healthy Nuclei (%): 45%
  Population Hoechst High Intensity Objects (%): 16%
  Population Membrane Permeable-Phenotype (%): 23%
  Population Mitochondria Different-Phenotype (%): 90%
  Population Mitotic Cells (%): 68%
  Population Normal (%): 83%
  Population Pyknosed Nuclei (%): 34%
  Population Tubulin-Different-Phenotype (%): 95%
  Total Cell Count: 70
[5]
  Population Apoptotic (%): 25%
  Population Fragmented Nuclei (%): 14%
  Population Healthy Nuclei (%): 74%
  Population Hoechst High Intensity Objects (%): 7%
  Population Membrane Permeable-Phenotype (%): 4%
  Population Mitochondria Different-Phenotype (%): 7%
  Population Mitotic Cells (%): 75%
  Population Normal (%): 92%
  Population Pyknosed Nuclei (%): 10%
  Population Tubulin-Different-Phenotype (%): 7%
  Total Cell Count: 118
[6]
  Population Apoptotic (%): 60%
  Population Fragmented Nuclei (%): 11%
  Population Healthy Nuclei (%): 82%
  Population Hoechst High Intensity Objects (%): 6%
  Population Membrane Permeable-Phenotype (%): 9%
  Population Mitochondria Different-Phenotype (%): 9%
  Population Mitotic Cells (%): 40%
  Population Normal (%): 93%
  Population Pyknosed Nuclei (%): 6%
  Population Tubulin-Different-Phenotype (%): 15%
  Total Cell Count: 86
[7]
  Population Apoptotic (%): 60%
  Population Fragmented Nuclei (%): 16%
  Population Healthy Nuclei (%): 27%
  Population Hoechst High Intensity Objects (%): 7%
  Population Membrane Permeable-Phenotype (%): 22%
  Population Mitochondria Different-Phenotype (%): 93%
  Population Mitotic Cells (%): 40%
  Population Normal (%): 92%
  Population Pyknosed Nuclei (%): 55%
  Population Tubulin-Different-Phenotype (%): 97%
  Total Cell Count: 242
[8]
  Population Apoptotic (%): 66%
  Population Fragmented Nuclei (%): 14%
  Population Healthy Nuclei (%): 21%
  Population Hoechst High Intensity Objects (%): 6%
  Population Membrane Permeable-Phenotype (%): 50%
  Population Mitochondria Different-Phenotype (%): 70%
  Population Mitotic Cells (%): 33%
  Population Normal (%): 94%
  Population Pyknosed Nuclei (%): 63%
  Population Tubulin-Different-Phenotype (%): 70%
  Total Cell Count: 86
[9]
  Population Apoptotic (%): 43%
  Population Fragmented Nuclei (%): 7%
  Population Hoechst High Intensity Objects (%): 5%
  Population Membrane Permeable-Phenotype (%): 3%
  Population Mitochondria Different-Phenotype (%): 8%
  Population Mitotic Cells (%): 56%
  Population Normal (%): 94%
  Population Pyknosed Nuclei (%): 18%
  Population Tubulin-Different-Phenotype (%): 9%
  Total Cell Count: 127
[10]
  Population Apoptotic (%): 18%
  Population Fragmented Nuclei (%): 16%
  Population Healthy Nuclei (%): 73%
  Population Hoechst High Intensity Objects (%): 4%
  Population Membrane Permeable-Phenotype (%): 12%
  Population Mitochondria Different-Phenotype (%): 12%
  Population Mitotic Cells (%): 81%
  Population Normal (%): 95%
  Population Pyknosed Nuclei (%): 9%
  Population Tubulin-Different-Phenotype (%): 18%
  Total Cell Count: 103
[11]
  Population Apoptotic (%): 81%
  Population Fragmented Nuclei (%): 30%
  Population Healthy Nuclei (%): 5%
  Population Hoechst High Intensity Objects (%): 13%
  Population Membrane Permeable-Phenotype (%): 55%
  Population Mitochondria Different-Phenotype (%): 88%
  Population Mitotic Cells (%): 19%
  Population Normal (%): 86%
  Population Pyknosed Nuclei (%): 63%
  Population Tubulin-Different-Phenotype (%): 77%
  Total Cell Count: 305
[12]
  Population Apoptotic (%): 80%
  Population Fragmented Nuclei (%): 22%
  Population Healthy Nuclei (%): 25%
  Population Hoechst High Intensity Objects (%): 12%
  Population Membrane Permeable-Phenotype (%): 50%
  Population Mitochondria Different-Phenotype (%): 83%
  Population Mitotic Cells (%): 20%
  Population Normal (%): 87%
  Population Pyknosed Nuclei (%): 52%
  Population Tubulin-Different-Phenotype (%): 58%
  Total Cell Count: 116

## CN1CCN(Cc2ccc(Nc3ncc(Cl)c(Nc4ccccc4S(=O)(=O)N(C)C)n3)cc2)CC1 [DUBERMATINIB]
[1]
  Population Apoptotic (%): 73%
  Population Fragmented Nuclei (%): 20%
  Population Healthy Nuclei (%): 51%
  Population Hoechst High Intensity Objects (%): 11%
  Population Membrane Permeable-Phenotype (%): 6%
  Population Mitochondria Different-Phenotype (%): 9%
  Population Mitotic Cells (%): 26%
  Population Normal (%): 88%
  Population Pyknosed Nuclei (%): 27%
  Population Tubulin-Different-Phenotype (%): 6%
  Total Cell Count: 172
[2]
  Population Apoptotic (%): 100%
  Population Fragmented Nuclei (%): 13%
  Population Healthy Nuclei (%): 83%
  Population Hoechst High Intensity Objects (%): 10%
  Population Membrane Permeable-Phenotype (%): 4%
  Population Mitochondria Different-Phenotype (%): 16%
  Population Mitotic Cells (%): 0%
  Population Normal (%): 89%
  Population Pyknosed Nuclei (%): 2%
  Population Tubulin-Different-Phenotype (%): 11%
  Total Cell Count: 65
[3]
  Population Apoptotic (%): 78%
  Population Fragmented Nuclei (%): 25%
  Population Healthy Nuclei (%): 44%
  Population Hoechst High Intensity Objects (%): 12%
  Population Membrane Permeable-Phenotype (%): 9%
  Population Mitochondria Different-Phenotype (%): 40%
  Population Mitotic Cells (%): 21%
  Population Normal (%): 87%
  Population Pyknosed Nuclei (%): 29%
  Population Tubulin-Different-Phenotype (%): 28%
  Total Cell Count: 140
[4]
  Population Apoptotic (%): 73%
  Population Fragmented Nuclei (%): 45%
  Population Healthy Nuclei (%): 31%
  Population Hoechst High Intensity Objects (%): 9%
  Population Membrane Permeable-Phenotype (%): 28%
  Population Mitochondria Different-Phenotype (%): 38%
  Population Mitotic Cells (%): 26%
  Population Normal (%): 90%
  Population Pyknosed Nuclei (%): 22%
  Population Tubulin-Different-Phenotype (%): 42%
  Total Cell Count: 91
[5]
  Population Apoptotic (%): 88%
  Population Fragmented Nuclei (%): 29%
  Population Healthy Nuclei (%): 45%
  Population Hoechst High Intensity Objects (%): 10%
  Population Membrane Permeable-Phenotype (%): 11%
  Population Mitochondria Different-Phenotype (%): 14%
  Population Mitotic Cells (%): 11%
  Population Normal (%): 90%
  Population Pyknosed Nuclei (%): 25%
  Population Tubulin-Different-Phenotype (%): 4%
  Total Cell Count: 188
[6]
  Population Apoptotic (%): 0%
  Population Fragmented Nuclei (%): 11%
  Population Healthy Nuclei (%): 83%
  Population Hoechst High Intensity Objects (%): 6%
  Population Membrane Permeable-Phenotype (%): 4%
  Population Mitochondria Different-Phenotype (%): 36%
  Population Mitotic Cells (%): 100%
  Population Normal (%): 93%
  Population Pyknosed Nuclei (%): 4%
  Population Tubulin-Different-Phenotype (%): 14%
  Total Cell Count: 70
[7]
  Population Apoptotic (%): 84%
  Population Fragmented Nuclei (%): 38%
  Population Healthy Nuclei (%): 24%
  Population Hoechst High Intensity Objects (%): 19%
  Population Membrane Permeable-Phenotype (%): 4%
  Population Mitochondria Different-Phenotype (%): 45%
  Population Mitotic Cells (%): 15%
  Population Normal (%): 80%
  Population Pyknosed Nuclei (%): 37%
  Population Tubulin-Different-Phenotype (%): 22%
  Total Cell Count: 150
[8]
  Population Apoptotic (%): 95%
  Population Fragmented Nuclei (%): 30%
  Population Healthy Nuclei (%): 33%
  Population Hoechst High Intensity Objects (%): 14%
  Population Membrane Permeable-Phenotype (%): 55%
  Population Mitochondria Different-Phenotype (%): 55%
  Population Mitotic Cells (%): 4%
  Population Normal (%): 85%
  Population Pyknosed Nuclei (%): 36%
  Population Tubulin-Different-Phenotype (%): 65%
  Total Cell Count: 87
[9]
  Population Apoptotic (%): 82%
  Population Fragmented Nuclei (%): 29%
  Population Healthy Nuclei (%): 44%
  Population Hoechst High Intensity Objects (%): 8%
  Population Membrane Permeable-Phenotype (%): 8%
  Population Mitochondria Different-Phenotype (%): 28%
  Population Mitotic Cells (%): 17%
  Population Normal (%): 91%
  Population Pyknosed Nuclei (%): 25%
  Population Tubulin-Different-Phenotype (%): 11%
  Total Cell Count: 217
[10]
  Population Apoptotic (%): 100%
  Population Fragmented Nuclei (%): 16%
  Population Healthy Nuclei (%): 78%
  Population Mitochondria Different-Phenotype (%): 37%
  Population Mitotic Cells (%): 0%
  Population Pyknosed Nuclei (%): 4%
  Population Tubulin-Different-Phenotype (%): 17%
  Total Cell Count: 87
[11]
  Population Apoptotic (%): 92%
  Population Fragmented Nuclei (%): 40%
  Population Healthy Nuclei (%): 8%
  Population Hoechst High Intensity Objects (%): 30%
  Population Membrane Permeable-Phenotype (%): 33%
  Population Mitochondria Different-Phenotype (%): 50%
  Population Mitotic Cells (%): 7%
  Population Normal (%): 69%
  Population Pyknosed Nuclei (%): 51%
  Population Tubulin-Different-Phenotype (%): 33%
  Total Cell Count: 146
[12]
  Population Apoptotic (%): 85%
  Population Fragmented Nuclei (%): 24%
  Population Healthy Nuclei (%): 49%
  Population Hoechst High Intensity Objects (%): 20%
  Population Membrane Permeable-Phenotype (%): 80%
  Population Mitochondria Different-Phenotype (%): 84%
  Population Mitotic Cells (%): 14%
  Population Normal (%): 79%
  Population Pyknosed Nuclei (%): 26%
  Population Tubulin-Different-Phenotype (%): 76%
  Total Cell Count: 104
